From article PMC11246720 (Journal of the American Chemical Society, 2023) come the findings set out here.

Experiment [1] has as its target T1, MAGE-A4 (Homo sapiens, UniProt P43358).
T1 sequence (P43358 1-317): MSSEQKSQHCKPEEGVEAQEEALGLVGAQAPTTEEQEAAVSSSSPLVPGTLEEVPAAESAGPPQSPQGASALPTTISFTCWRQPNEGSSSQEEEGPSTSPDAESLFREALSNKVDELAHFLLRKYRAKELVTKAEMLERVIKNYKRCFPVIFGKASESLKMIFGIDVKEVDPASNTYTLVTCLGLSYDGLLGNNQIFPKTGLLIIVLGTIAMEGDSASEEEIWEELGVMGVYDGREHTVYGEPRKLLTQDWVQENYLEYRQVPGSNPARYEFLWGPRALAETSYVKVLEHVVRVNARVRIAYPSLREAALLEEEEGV
The experiment is described as follows: TR-FRET between AF647-MTP-1 and MAGE-A4. The experiment is classed as binding. The gist of the method: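 Time-dependent TR-FRET measured displacement of AF647-labelled MTP-1 peptide tracer from MAGE-A4 (and from MAGE-A4 C80A) by covalent peptides. IC50 values were calculated from the resulting TR-FRET curves.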
Background: In TR-FRET formats the signal depends on donor and acceptor labels being close together.

The target in experiment [2] is T2, MAGE-A4 C80A (Homo sapiens, UniProt P43358, C80A).
T2 sequence (P43358 1-317 C80A): T1 sequence (P43358 1-317) with C80A
The experiment is described as follows: MALDI-MS covalent modification of MAGE-A4 C80A mutant. The experiment is classed as binding. The gist of the method:
(§1)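 MAGE-A4 wild type or its C80A mutant was incubated with each peptide, and the intact protein was analysed by MALDI-MS for covalent adducts. L-Ala and D-Ala variants of each peptide, in which the dehydroalanines are replaced, were run in parallel.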

Experiment [3] concerns the target T1, MAGE-A4. The experiment is described as follows: MALDI-MS covalent modification of MAGE-A4. The experiment is classed as binding. The method in brief: as §1
Experiment [4] addresses T2, MAGE-A4 C80A. The experiment in a line: TR-FRET between AF647-MTP-1 and MAGE-A4 C80A. The settings on record: TR-FRET vs AF647-MTP-1. The experiment is classed as binding.
For experiment [5], the target named is T1, MAGE-A4. The experiment in a line: Mass dilution TR-FRET assay for kinetic parameters. The experiment is classed as binding.
A further experiment deals with T3, RAD18-MAGE-A4 complex (Homo sapiens, UniProt P43358).
T3 sequence (P43358 1-317): T1 sequence (P43358 1-317)
The experiment is described as follows: Co-immunoprecipitation of the RAD18-MAGE-A4 complex in cell lysates. The settings on record: 10 μM peptides. The gist of the method:
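Read-out is Western blotting of MAGE-A4 co-immunoprecipitated with RAD18 from cell lysates. Peptides were tested at 10 μM, alongside a peptide included as a negative control.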

Numbering of substitutions follows the chain as printed.

For orientation: IC50 means the point on the concentration scale where inhibition reaches its midpoint. As a reminder, the Ki is the equilibrium dissociation constant of an inhibitor or competing ligand from its target. A high value points to weaker binding. What is called kinact is the maximal first-order rate at which the target is inactivated. The substance MCP1 had an IC50 at MAGE-A4 [1] (after 1 hour) of 9 nM. Besides, the “change in potency over time” value on MAGE-A4 [1] (time-dependent TR-FRET) is listed as “small yet significant increases in potency over time”. Also, the “covalent modification of MAGE-A4 C80A mutant” value at MAGE-A4 C80A [2] is “did not label”. The “covalent modification of MAGE-A4” value at MAGE-A4 [3] is on record as “modify MAGE-A4”. Besides, the “IC50 / activity in the presence of MAGE-A4 C80A” value on MAGE-A4 C80A [4] is “fell in between those of their L- and D-Ala mutants”. Further, on MAGE-A4 [5], the affinity corresponds to a Ki of 7.3 ± 1.1 nM, the “inactivation efficiency (kinact/KI)” value is 8.17e+06 ± 867000 M⁻¹ s⁻¹ and the kinact was 3.4 ± 0.3 min⁻¹. Further, the “disruption of MAGE-A4 pulldown with RAD18” value on RAD18-MAGE-A4 complex is given as “able to disrupt MAGE-A4 pulldown”.
